Results reported in PubChem BioAssay.
Activity calls are given as the source filed them.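 Rule for the calls, unless noted: active = inhibition above 20% together with a positive visual image hit; inconclusive = visual image hit but inhibition not above 20%; inactive = no visual image hit.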

Tests used:
[1] = inhibitors of TNFa-induced NFkB p65 translocation, primary screen, imaging, HUVEC, MLSMR starter and 10KST1 sets (AID 438); details: HUVEC TNFa-induced p65 nuclear translocation; cell count: measured here: nuclei count (cytotoxicity indicator), at 2.08 µM; inhibition: at 2 µM, stronger effect = higher value, 0% TNFa-plus-vehicle, 100% no-TNFa wells;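 note: compound added about 3h40 before a 20 min TNFalpha stimulation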;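 for inhibition: signal is the nuclear over cytoplasmic p65 intensity ratio per well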
[2] = inhibitors of E-selectin induction by TNFa, primary screen, imaging, HUVEC, immunofluorescence, MLSMR starter and 10KST1 sets (AID 487;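 active = visually confirmed hit in the image check and inhibition above 20%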;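 for inhibition: signal is fraction of cell area covered by stained E-selectin grains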;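 for nuclei count: 100% = median nuclei count of all wells on the same plate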); details: HUVEC TNFalpha-induced E-selectin immunofluorescence imaging, at 2 µM; inhibition: stronger effect = higher value; nuclei count: measured here: cell number, toxicity
[3] = DUSP6 inhibitors restoring Erk phosphorylation by chemical complementation, primary imaging in DUSP6-transfected HeLa (AID 609;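 active = compounds giving at least 50% inhibition in the cell-based MKP-3 phosphatase rescue imaging test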;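 for inhibition: phospho-Erk level distribution per well compared with pooled transfected vehicle control wells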); details: HeLa MKP-3 transfected, phospho-Erk imaging KS statistic, at 10 µM, cells stimulated with TPA for 15 min
[4] = biological target: Dual specificity protein phosphatase 6 (Homo sapiens) (UniProt Q16828); assay: as above; details: HeLa MKP-3 transfected, phospho-Erk imaging KS statistic; at 10 µM; stronger effect = higher value; cells stimulated with TPA for 15 min
Dual specificity protein phosphatase 6 (Homo sapiens), sequence (Q16828 whole entry, looked up): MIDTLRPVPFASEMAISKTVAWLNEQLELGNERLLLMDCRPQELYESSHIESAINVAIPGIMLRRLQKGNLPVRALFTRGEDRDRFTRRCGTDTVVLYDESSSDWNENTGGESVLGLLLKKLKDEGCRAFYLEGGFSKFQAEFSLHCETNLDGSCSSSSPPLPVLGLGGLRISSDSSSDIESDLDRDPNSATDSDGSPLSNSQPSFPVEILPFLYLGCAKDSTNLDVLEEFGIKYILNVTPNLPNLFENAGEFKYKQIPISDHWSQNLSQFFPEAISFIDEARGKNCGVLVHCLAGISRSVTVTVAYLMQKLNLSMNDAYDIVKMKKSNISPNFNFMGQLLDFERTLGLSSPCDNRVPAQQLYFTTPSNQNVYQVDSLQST

[5] = biological target: Voltage-gated potassium channel subunit beta-2 (Rattus norvegicus) (UniProt P62483); assay: KvBeta enzyme negative modulators, primary screen, biochemical, NADPH fluorescence (AID 622;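 active = fluorescence slope higher than the sample average by over 3 SD, cut at about -0.22 in these data, passing the limit was not always enough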;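 note: slope of raw intensity against log time taken from 70 to 1610 s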); details: recombinant KvBeta, 4-cyanobenzaldehyde reduction, at 10 µM, stronger effect = higher value
Voltage-gated potassium channel subunit beta-2 (Rattus norvegicus), sequence (P62483 whole entry, looked up): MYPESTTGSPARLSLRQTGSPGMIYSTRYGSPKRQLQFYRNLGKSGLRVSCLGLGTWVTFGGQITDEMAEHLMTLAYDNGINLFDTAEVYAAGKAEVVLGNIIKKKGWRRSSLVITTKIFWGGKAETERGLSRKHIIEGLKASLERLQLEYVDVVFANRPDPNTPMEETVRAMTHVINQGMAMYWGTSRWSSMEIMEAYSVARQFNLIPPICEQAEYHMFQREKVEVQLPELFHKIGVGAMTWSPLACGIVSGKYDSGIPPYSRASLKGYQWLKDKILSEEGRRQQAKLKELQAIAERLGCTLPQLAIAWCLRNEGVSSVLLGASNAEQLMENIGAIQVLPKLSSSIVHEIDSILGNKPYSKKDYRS

[6] = biological target: Voltage-gated potassium channel subunit beta-2 (Rattus norvegicus) (UniProt P62483); assay: KvBeta positive modulators, primary screen, biochemical, NADPH fluorescence (AID 623;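 active = NADPH fluorescence slope more negative than the mean of all samples by about 3 SD, 99.7% confidence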;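 note: fluorescence intensity change per second fitted from 20 to 320 s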); details: Recombinant KvBeta, NADPH fluorescence decrease slope, 10 min; at 10 µM; stronger effect = lower value
[7] = biological target: Alpha-2C adrenergic receptor (Homo sapiens) (UniProt P18825); assay: modulators of alpha2C/GIRK thallium flux, primary screen, cell-based, HEK293 alpha2C/GIRK1/2 (AID 624;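 active = fluorescence slope after compound addition differing from the mean of all screened samples at 99.7% confidence, in either direction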;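 note: slope of fluorescence ratio to pre-addition baseline per second over 15 to 24 s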); details: thallium flux BTC fluorescence, at 10 µM, actives lie on both sides
Alpha-2C adrenergic receptor (Homo sapiens), sequence (P18825 whole entry, looked up): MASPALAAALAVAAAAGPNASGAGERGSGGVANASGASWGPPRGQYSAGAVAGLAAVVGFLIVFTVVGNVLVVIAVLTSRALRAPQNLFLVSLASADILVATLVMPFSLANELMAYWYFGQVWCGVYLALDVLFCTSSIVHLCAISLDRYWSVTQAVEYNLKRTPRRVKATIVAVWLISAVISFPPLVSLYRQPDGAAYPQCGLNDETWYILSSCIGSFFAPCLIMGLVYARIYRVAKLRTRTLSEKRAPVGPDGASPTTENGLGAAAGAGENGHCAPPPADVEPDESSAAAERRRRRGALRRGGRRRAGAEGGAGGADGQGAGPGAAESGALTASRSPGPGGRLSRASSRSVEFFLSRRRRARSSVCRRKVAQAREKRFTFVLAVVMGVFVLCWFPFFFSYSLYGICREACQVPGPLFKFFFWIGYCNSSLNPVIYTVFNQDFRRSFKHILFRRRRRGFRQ

[8] = inhibitors of larval lipid processing in zebrafish, primary screen, whole organism, PED6 fluorescence, gall bladder and intestine (AID 686;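 active = a full or partial loss of lipid-probe fluorescence in the fish gall bladder, intestine or both, judged by eye; inactive = no fluorescence loss, or compound toxic to the fish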;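 note: larvae 5 to 7 days old with five fish per well; signal comes from phospholipase A2 cleavage of quenched PED6 carried via bile; overnight exposure to compound and PED6 before scoring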); details: Zebrafish larvae PED6 lipid processing, fluorescence scoring; screened at 20 µM (by protocol)
Method in brief: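 System: live zebrafish larvae aged 5-7 days, whole organism; measure: graded gall bladder and intestinal fluorescence inhibition per well; incubation: overnight exposure; reagent: ingested quenched lipid PED6 at 100 nM; signal: By-eye fluorescence microscopy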

[9] = inhibitors of Chlamydomonas gravitaxis, primary screen, whole organism, Chlamydomonas reinhardtii, WT vs cilia-less mutant, absorbance, 96-well (AID 463189;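 active = inhibition at or above 50% relative to wild type and mutant plate controls; inactive = inhibition below 50%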;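 note: 0% = wild type cc124 cells in DMSO and 100% = ciliumless bld1 mutant cells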); details: OD600 absorbance, 2 days, at 10 µM, stronger effect = higher value
[10] = measured here: cell density z-score
[11] = measured here: nuclear c-Myc green intensity z-score
[12] = measured here: nuclear pErk red intensity z-score, stronger effect = higher value

SMILES | cell count [1] | inhibition [1] | inhibition [2] | nuclei count [2] [%] | z-score [3, 10] | z-score [3, 11] | z-score [3, 12] | inhibition [4] | fluorescence slope [5] | NADPH fluorescence slope [6] | slope [7] | outcome [8] | inhibition [9]
COC(=O)CN1C2(C#N)CCCCC2CC2CCCCC21C#N (stereo unspecified) | 420 | -8.8% (inactive) | -128% (inactive) | 153 | -0.336 | -0.947 | -0.0966 | 3.66% (inactive) | -0.504 (inactive) | -9.5e-05 (inactive) | 0.00451 (inactive) | inactive | 45.5% (inactive)
Cc1nn(-c2ccccc2)c2c1C(c1ccc(F)cc1F)C(C#N)=C(N)O2 (stereo unspecified) | 611 | -19.6% (inactive) | 17.2% (inactive) | 184 | 0.29 | -0.619 | 0.392 | 19.1% (inactive) | -0.41 (inactive) | -2.3e-05 (inactive) | 0.00636 (inactive) | inactive | 18.8% (inactive)
Clc1ccc2[nH]c3c(NCCCN4CCOCC4)ncnc3c2c1 | 471 | -7.1% (inactive) | -31.4% (inactive) | 102 | -0.293 | -0.352 | 1.38 | -13.3% (inactive) | -0.52 (inactive) | 6.4e-06 (inactive) | 0.00501 (inactive) | inactive | -7.19% (inactive)
COc1ccc(-n2c(=O)c3c4c(sc3n3c(C)nnc23)CC(C)CC4)cc1 (stereo unspecified) | 617 | 3.9% (inactive) | 15.9% (inactive) | 162 | -1.05 | 0.383 | -0.315 | -0.608% (inactive) | -0.324 (inactive) | 8.8e-06 (inactive) | 0.00514 (inactive) | inactive | 53.4% (active)
CC1=CC=CN2CC(O)CN=C12 (stereo unspecified) | 552 | -3.9% (inactive) | -109% (inactive) | 196 | -0.0904 | 1.89 | -0.427 | 22.1% (inactive) | -0.33 (inactive) | -1.5e-05 (inactive) | 0.00477 (inactive) | inactive | 4.05% (inactive)
Cc1cc(C)cc(-n2c3nc4ccccc4nc3c3c(=O)n(Cc4ccco4)cnc32)c1 | 319 | -15.5% (inactive) | -94.4% (inactive) | 134 | 0.126 | -0.244 | -0.872 | 3.5% (inactive) | -0.396 (inactive) | -0.000101 (inactive) | 0.0051 (inactive) | inactive | -2.54% (inactive)
CCOC(=O)c1nc2nc(C)c(Cl)c(=O)n2[nH]1 | 529 | 3.9% (inactive) | -83.9% (inactive) | 153 | 0.438 | -0.565 | -0.252 | 14% (inactive) | -0.497 (inactive) | -4.1e-05 (inactive) | 0.00501 (inactive) | inactive | 0.754% (inactive)
CCOc1ccc(/C(O)=C2/C(=O)C(=O)N(CCN(C)C)C2c2ccccc2)cc1Cl (stereo unspecified) | 539 | -10.3% (inactive) | -64% (inactive) | 156 | 2.52 | 0.178 | -1.22 | 2.92% (inactive) | -0.502 (inactive) | -5.4e-05 (inactive) | 0.00531 (inactive) | inactive | 2.01% (inactive)
CC1CN(C2CCN(S(=O)(=O)Cc3ccccc3)CC2)CC(C)O1 (stereo unspecified) | 355 | -15.2% (inactive) | -254% (inactive) | 179 | 0.356 | 0.313 | 0.176 | 5.57% (inactive) | -0.391 (inactive) | -1.6e-05 (inactive) | 0.00538 (inactive) | inactive | 32.6% (inactive)
CCCC(=O)N1CCN(c2nc(CC(C)C)c3c(c2C#N)CCC3)CC1 | 529 | -8.3% (inactive) | -117% (inactive) | 130 | -0.247 | 0.583 | 0.103 | -5.26% (inactive) | -0.5 (inactive) | -1.9e-05 (inactive) | 0.00433 (inactive) | inactive | -3.24% (inactive)
Cn1c(=O)oc2cc(C(=O)c3ccccc3)ccc21 | 442 | -7.7% (inactive) | -42.8% (inactive) | 177 | 0.0253 | -0.374 | -0.71 | 1.04% (inactive) | -0.332 (inactive) | -3.5e-05 (inactive) | 0.00473 (inactive) | inactive | -6.29% (inactive)
CC1(C(=O)O)CCC(C(=O)NC2CCCCCC2)C1(C)C (stereo unspecified) | 542 | -9.8% (inactive) | -131% (inactive) | 196 | 1.72 | -0.55 | -1.37 | 28.6% (inactive) | -0.513 (inactive) | -0.000107 (inactive) | 0.00621 (inactive) | inactive | 28.8% (inactive)
Cc1nc(SCC(=O)c2ccccc2)c(C#N)c(-c2ccco2)c1C(=O)NCc1ccco1 | 391 | 0.8% (inactive) | 17.3% (inactive) | 138 | 0.205 | -0.115 | 1.15 | 11.4% (inactive) | -0.39 (inactive) | -0.000131 (inactive) | 0.0062 (inactive) | inactive | 10.9% (inactive)
C=CCOc1nc2c(c(=O)n(C)c(=O)n2C)n1Cc1ccc(Cl)cc1 | 659 | 7.6% (inactive) | -11.6% (inactive) | 137 | -0.719 | 0.0983 | 0.628 | 27.5% (inactive) | -0.516 (inactive) | -0.000102 (inactive) | 0.00536 (inactive) | inactive | 4.31% (inactive)
CCCOc1ccc(C(C)=O)cc1CSCCC#N | 298 | -26.4% (inactive) | -186% (inactive) | 136 | -0.222 | -1.52 | 0.779 | 7.01% (inactive) | -0.462 (inactive) | -0.000379 (inactive) | 0.00586 (inactive) | inactive | 17.2% (inactive)
CCOC(=O)CSc1nc(C)c(C(C)=O)cc1C#N | 623 | -18.6% (inactive) | -0.7% (inactive) | 147 | -0.31 | -1.06 | -1.5 | -0.624% (inactive) | -0.403 (inactive) | -1.7e-05 (inactive) | 0.00581 (inactive) | inactive | 43.9% (inactive)
COc1ccccc1C(CC(=O)Nc1nccs1)c1ccco1 (stereo unspecified) | 354 | -14.3% (inactive) | -98.9% (inactive) | 155 | -0.704 | -0.887 | -0.714 | 1.75% (inactive) | -0.398 (inactive) | -7.2e-05 (inactive) | 0.00663 (inactive) | inactive | 31.8% (inactive)
CC(C)Oc1ccc(/C(O)=C2/C(=O)C(=O)N(CCN3CCOCC3)C2c2ccccc2)cc1 (stereo unspecified) | 564 | 4.6% (inactive) | -21.9% (inactive) | 179 | -0.496 | -0.0457 | 0.947 | -1.12% (inactive) | -0.338 (inactive) | -1.3e-05 (inactive) | 0.0044 (inactive) | inactive | 0.719% (inactive)
Clc1ccc(-c2nnc3sc(Cc4cccs4)nn23)c(Cl)c1 | 664 | 0.3% (inactive) | -136% (inactive) | 169 | 0.203 | 0.587 | -0.53 | -9.66% (inactive) | -0.43 (inactive) | -0.00015 (inactive) | 0.00477 (inactive) | inactive | 37.7% (inactive)
Cc1ccc2c(c1)C(CCN)C(=O)N2Cc1ccccc1 (stereo unspecified) | 622 | -12.2% (inactive) | -11.3% (inactive) | 154 | 0.106 | 0.432 | 0.437 | -15% (inactive) | -0.424 (inactive) | -3.4e-05 (inactive) | 0.00511 (inactive) | inactive | 9.26% (inactive)
CCc1cc2c(=O)c(-c3cscn3)coc2c(CN(C)C)c1O | 517 | -8.2% (inactive) | -53.3% (inactive) | 86.5 | 0.222 | -0.434 | 0.878 | 1.9e-07% (inactive) | -0.0873 (inactive) | -2.5e-06 (inactive) | 0.00409 (inactive) | inactive | 15.7% (inactive)
CC/C(C)=C1\SC(N2CCN(C(C)=O)CC2)=NC1=O | 475 | -8.5% (inactive) | -322% (inactive) | 208 | -0.503 | -0.13 | 0.531 | 4.37% (inactive) | -0.377 (inactive) | -3.8e-06 (inactive) | 0.00493 (inactive) | inactive | -1.03% (inactive)
c1ccc(-c2nnc3n2N=C(c2ccc4c(c2)OCO4)CS3)nc1 | 626 | -5% (inactive) | -177% (inactive) | 144 | 0.439 | 0.912 | 0.545 | -11.5% (inactive) | -0.406 (inactive) | -0.000131 (inactive) | 0.00609 (inactive) | inactive | -7.21% (inactive)
Cc1ccc(S(=O)(=O)c2cc3c(=O)n4ccccc4nc3n(C)c2=N)cc1 | 563 | -16.4% (inactive) | -78% (inactive) | 162 | 0.476 | -0.181 | 0.227 | -16.8% (inactive) | -0.453 (inactive) | -3.3e-05 (inactive) | 0.00439 (inactive) | inactive | 1.37% (inactive)
COc1ccccc1-n1c(=O)c2c3c(sc2n2c(SC)nnc12)CCC3 | 612 | -29% (inactive) | -100% (inactive) | 169 | -1.08 | -0.0482 | 1.7 | -0.608% (inactive) | -0.367 (inactive) | -5.4e-05 (inactive) | 0.00462 (inactive) | inactive | 16.5% (inactive)
Cn1nccc1C(=O)Nc1ccccc1C(=O)O | 640 | -1.2% (inactive) | 16% (inactive) | 170 | 1.93 | -0.909 | -0.448 | 11.4% (inactive) | -0.449 (inactive) | -0.000369 (inactive) | 0.00518 (inactive) | inactive | 15.5% (inactive)
CCOP(=O)(c1ccccc1)c1nc(-c2ccccc2C)oc1N1CCCCC1 (stereo unspecified) | 603 | -2.4% (inactive) | -34% (inactive) | 167 | -0.907 | 0.675 | 1.07 | 13.2% (inactive) | -0.49 (inactive) | -0.000125 (inactive) | 0.00422 (inactive) | inactive | 56.6% (active)
